Active and inactive are the calls of the source. The rule behind the calls is not given here.
Columns and labels:
[1] = target: T1, Gamma-aminobutyric acid receptor subunit rho-1 (Homo sapiens, UniProt P24046); assay: Antagonist activity at human GABAc Rho1 receptor expressed in Xenopus oocytes assessed as whole cell current production by two electrode voltage clamp method; type: functional, cell-based; conditions: for Kb: Oocyte
[2] = target: T1, Gamma-aminobutyric acid receptor subunit rho-1; assay: Agonist activity at human GABAc Rho1 receptor expressed in Xenopus oocytes assessed as whole cell current production by two electrode voltage clamp method; type: functional, cell-based, Oocyte
[3] = target: T1, Gamma-aminobutyric acid receptor subunit rho-1; assay: Antagonist activity at human GABAc Rho1 receptor expressed in Xenopus oocytes assessed as whole cell current production at 600 uM by two electrode voltage clamp method; type: functional, cell-based; conditions: Oocyte
[4] = target: T2, Gamma-aminobutyric acid type B receptor subunit 1 (Homo sapiens, UniProt Q9UBS5); assay: Activity at human GABAb 1A/2 receptor expressed in Xenopus oocytes assessed as whole cell current production at 600 uM by two electrode voltage clamp method; type: cell-based; conditions: Oocyte
[5] = target: T2, Gamma-aminobutyric acid type B receptor subunit 1; assay: Intrinsic activity at human GABAb 1A/2 receptor expressed in Xenopus oocytes assessed as maximum whole cell current production by two electrode voltage clamp method relative to GABA; type: cell-based; conditions: Oocyte
In short: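 Human GABA-B(1A/2) receptors expressed from cRNA (50 ng/50 nL) in Xenopus oocytes held 1-5 days at 18 °C. Voltage clamp at -60 mV in high-K+ buffer (45 mM KCl, 45 mM NaCl, 1 mM MgCl2, 1.8 mM CaCl2, 5 mM HEPES). Responses normalised to the maximal response to 600 µM GABA. Imax and EC50 taken from concentration-response fits. Mean ± SEM, n = 3-5 oocytes.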

[6] = target: T2, Gamma-aminobutyric acid type B receptor subunit 1; assay: Agonist activity at human GABAb 1A/2 receptor expressed in Xenopus oocytes assessed as whole cell current production by two electrode voltage clamp method; type: functional, cell-based, Oocyte
[7] = target: T3, GABA-A receptor; agonist GABA site (Homo sapiens) (UniProt P14867+P47870+P28472+P48169+P34903+P18505+P47869+P31644+Q16445); assay: Activity at human alpha-1-beta-2-gamma-2L GABAA receptor expressed in Xenopus oocytes assessed as inhibition of current production at 600 uM by two electrode voltage clamp method relative to GABA; type: cell-based; conditions: Oocyte
[8] = target: T3, GABA-A receptor; agonist GABA site (Homo sapiens); assay: Agonist activity at human alpha-1-beta-2-gamma-2L GABAA receptor expressed in Xenopus oocytes assessed as inhibition of current production by two electrode voltage clamp method; type: functional, cell-based; conditions: Oocyte

T1 sequence (P24046 whole entry): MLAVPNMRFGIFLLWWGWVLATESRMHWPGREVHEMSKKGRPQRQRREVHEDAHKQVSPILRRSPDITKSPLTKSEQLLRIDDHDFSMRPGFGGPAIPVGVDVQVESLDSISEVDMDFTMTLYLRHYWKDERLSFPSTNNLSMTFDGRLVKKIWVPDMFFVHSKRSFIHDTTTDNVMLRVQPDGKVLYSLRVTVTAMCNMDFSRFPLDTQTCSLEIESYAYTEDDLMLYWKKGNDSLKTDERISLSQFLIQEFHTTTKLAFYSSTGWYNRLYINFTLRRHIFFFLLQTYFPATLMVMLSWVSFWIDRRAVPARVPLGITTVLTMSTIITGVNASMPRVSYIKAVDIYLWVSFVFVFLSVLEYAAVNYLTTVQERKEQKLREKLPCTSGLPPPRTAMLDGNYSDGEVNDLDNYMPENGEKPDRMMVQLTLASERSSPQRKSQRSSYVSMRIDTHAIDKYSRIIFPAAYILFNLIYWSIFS
T2 sequence (Q9UBS5 whole entry): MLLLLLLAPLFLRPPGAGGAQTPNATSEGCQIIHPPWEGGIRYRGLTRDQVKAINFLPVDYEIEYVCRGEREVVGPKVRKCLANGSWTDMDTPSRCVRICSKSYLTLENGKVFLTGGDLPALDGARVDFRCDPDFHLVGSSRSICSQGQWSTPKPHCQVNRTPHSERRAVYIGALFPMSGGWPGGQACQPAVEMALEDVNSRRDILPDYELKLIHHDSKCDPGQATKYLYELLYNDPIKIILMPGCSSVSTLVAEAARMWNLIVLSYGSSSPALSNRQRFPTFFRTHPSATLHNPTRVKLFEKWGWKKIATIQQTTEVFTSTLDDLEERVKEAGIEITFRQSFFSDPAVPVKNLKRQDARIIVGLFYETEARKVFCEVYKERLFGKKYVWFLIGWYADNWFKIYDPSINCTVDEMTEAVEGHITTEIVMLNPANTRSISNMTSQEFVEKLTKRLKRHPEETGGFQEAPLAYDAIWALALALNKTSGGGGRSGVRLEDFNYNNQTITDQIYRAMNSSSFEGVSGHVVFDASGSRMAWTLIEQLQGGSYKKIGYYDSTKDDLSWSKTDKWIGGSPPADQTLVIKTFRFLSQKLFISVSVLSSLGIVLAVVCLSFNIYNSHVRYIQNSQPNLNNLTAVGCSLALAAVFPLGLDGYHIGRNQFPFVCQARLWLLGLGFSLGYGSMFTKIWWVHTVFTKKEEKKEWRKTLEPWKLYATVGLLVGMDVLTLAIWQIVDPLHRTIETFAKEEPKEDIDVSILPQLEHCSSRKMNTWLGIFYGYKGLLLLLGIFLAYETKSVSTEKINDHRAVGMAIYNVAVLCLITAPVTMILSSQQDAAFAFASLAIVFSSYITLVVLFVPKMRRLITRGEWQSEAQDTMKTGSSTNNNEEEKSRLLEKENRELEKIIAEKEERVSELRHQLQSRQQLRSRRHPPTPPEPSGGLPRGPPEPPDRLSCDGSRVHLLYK

N[C@H]1CC=C(C(=O)O)C1 (stereo in doubt; (S-6))
Kb [1]: 6.1 µM

NC/C=C/C(=O)O [t-4-AMINOCROTONIC ACID (TACA)]
EC50 [2]: 0.4 µM

CP(=O)(O)[C@]1(O)C[C@@H](N)C1
Activity [3]: inactive
Activity [4]: inactive

CP(=O)(O)C1CCNCC1
Kb [1]: 6 µM

CP(=O)(O)C1=CC[C@H](N)C1
Imax [5]: 75.9%
EC50 [6]: 52.2 µM
inhibition [7]: 4.1%
Kb [1]: 0.78 µM

CCCCP(=O)(O)C1=CCC(N)C1 (racemic)
inhibition [7]: 23.2%
Kb [1]: 7.24 µM

NCCCCC(=O)O
Kb [1]: 20 µM

O=C(O)Cc1c[nH]cn1
Kb [1]: 1.7 µM

NCC(=O)CCC(=O)O [AMINOLEVULINIC ACID]
IC50 [1]: 12.9 µM

CP(=O)(O)C1=CCC(N)C1 (racemic)
Imax [5]: 56.4%
EC50 [6]: 51 µM
inhibition [7]: 6.2%
Kb [1]: 1.84 µM

NC1CC=C(P(=O)(O)Cc2ccccc2)C1 (racemic)
inhibition [7]: 64.1%
Kb [1]: 48.6 µM

CP(=O)(O)[C@H]1C[C@H](N)C1
Activity [4]: inactive
IC50 [1]: > 100 µM

CCP(=O)(O)C1=CCC(N)C1 (racemic)
inhibition [7]: 5.2%
Kb [1]: 3.53 µM

CP(=O)(O)[C@H]1C[C@@H](N)C1
Activity [4]: inactive
IC50 [1]: > 100 µM

NC[C@@H]1C[C@H]1C(=O)O
EC50 [2]: 9 µM

NC[C@H]1C[C@@H]1C(=O)O
EC50 [2]: 59 µM

Oc1noc2c1CCNC2
Kb [1]: 32 µM

NC[C@@H]1C[C@@H]1C(=O)O
IC50 [1]: > 800 µM

CP(=O)(O)/C=C\CN
Kb [1]: 38.9 µM

CP(=O)(O)C1=CCNCC1
EC50 [6]: 500 µM
Kb [1]: 2.1 µM

CP(=O)(O)[C@H]1CC[C@@H](N)C1
Kb [1]: 1.1 µM

CP(=O)(O)C1=CC[C@@H](N)C1
Imax [5]: 52.3%
EC50 [6]: 71.9 µM
Activity [7]: inactive
Kb [1]: 18.9 µM

CP(=O)(O)[C@@H]1CC[C@@H](N)C1
Kb [1]: 6.6 µM

NC[C@H]1C[C@H]1C(=O)O
EC50 [2]: 40 µM

CC(C)P(=O)(O)C1=CCC(N)C1 (racemic)
inhibition [7]: 8.8%
Kb [1]: 13.1 µM

CCCCP(=O)(O)C1=CC[C@@H](N)C1
Activity [7]: inactive
Kb [1]: 59.3 µM

CP(=O)(O)[C@]1(O)C[C@H](N)C1
Activity [3]: inactive
Activity [4]: inactive

O=[Se](O)C1CCNCC1
Kb [1]: 0.95 µM

NCc1cc(=O)[nH]o1 [MUSCIMOL]
EC50 [2]: 1.4 µM

CP(=O)(O)[C@H]1CC[C@H](N)C1
Kb [1]: 6.6 µM

CCCCP(=O)(O)C1=CC[C@H](N)C1
inhibition [7]: 24.2%
Kb [1]: 4.97 µM

N[C@H]1CC=C(C(=O)O)C1 (stereo in doubt; 6)
ED50 [8]: 1.1 µM
Kb [1]: 6 µM

CP(=O)(O)[C@@H]1CC[C@H](N)C1
Kb [1]: 1.1 µM
